pEC50, pIC50: −log10 of the molar value.
How the values were obtained:
[1] = tested on: HT-22; assay: Inhibition of glutamate-induced oxytosis of mouse hippocampal HT22 cells; type: functional, cell-based
Outline: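 HT22 cells were plated at 4000 per well in phenol-red-free DMEM-HEPES with dextran-charcoal-treated FBS for 24 h. Serial compound dilutions were added with or without 5 mM glutamate for 24 h at 37 °C, and viability was read by MTT formazan conversion. EC50 is the concentration giving glutamate-exposed viability 50% of non-exposed cells; 3-7 independent experiments, mean ± SEM.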

[2] = tested on: Jurkat; assay: Activity against hydrogen peroxide induced DNA damage in Jurkat T cells; type: functional, cell-based, Homo sapiens; details: for IC50: jurkat; for pIC50: Homo sapiens, Jurkat, read-out: IC50
Outline: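 Jurkat T cells (1.5 × 10⁵ per well, RPMI 1640 with 10% FCS) were preincubated 1 h at 37 °C, given compound 30 min before glucose oxidase (60 ng, about 11.8 µM H₂O₂/min), and exposed 10 min. Alkaline comet assay followed: lysis, unwinding at pH >13 for 40 min, electrophoresis at 1 V/cm for 30 min, Hoechst 33342 staining, visual scoring of 100 nucleoids. IC50 is the concentration halving strand breakage.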

[3] = tested on: Radical scavenging activity; assay: Antioxidant potency assessed chemically; type: functional
Outline: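 TEAC determined by the Rice-Evans and Miller method, using 0.3 mM trolox solution with data normalized to 1.0 mM trolox.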

SMILES | pEC50 [1] | IC50 [2] | Activity [3] [µM] | pIC50 [2]
COc1ccc(C#Cc2c(O)c(C)c(C)c3c2CCC(C)(C)O3)cc1OC | < 5.00 |  |  | 
Cc1c(C)c2c(c(C)c1O)CCC(C)(C(=O)O)O2 (stereo unspecified) [TROLOX] |  | Not Active | 1 | 
Cc1c(C)c2c(c(C)c1O)CCC(C)(C(=O)N1CCN(C(=O)/C=C/c3ccc(O)c(O)c3)CC1)O2 (stereo unspecified) | 5.83 |  | 6.55 | 4.30
Cc1c(C)c2c(c(NC(=O)/C=C/c3ccc(O)c(O)c3)c1O)CCC(C)(C)O2 | 5.91 |  | 4.28 | 5.30
COc1ccc(CCc2c3c(c(C)c(C)c2OC)OC(C)(C)CC3)cc1OC | 5.34 | Not Active | 0.05 | 
Cc1c(C)c2c(c(C)c1O)CCC(C)(C(=O)NCCNCCNC(=O)/C=C/c1ccc(O)c(O)c1)O2 (stereo unspecified) | < 5.00 |  | 6.33 | 4.30
Cc1c(C)c2c(c3c1OC(c1ccc(O)c(O)c1)C3)CCC(C)(C)O2 (stereo unspecified) | 6.00 |  | 5.9 | 5.00
Cc1c(C)c2c(c(C)c1O)CCC(C)(CNC(=O)/C=C/c1ccc(O)c(O)c1)O2 (stereo unspecified) | 5.94 |  | 6.53 | 4.60
Cc1c(C)c2c(c(C)c1O)CCC(C)(C(=O)NCCNC(=O)/C=C/c1ccc(O)c(O)c1)O2 (stereo unspecified) | 5.13 |  | 6.5 | 4.12
COc1ccc(/C=C/C(=O)N2CCN(C(=O)C3(C)CCc4c(C)c(O)c(C)c(C)c4O3)CC2)cc1OC (stereo unspecified) | 6.19 | Not Active | 1.26 | 
COc1c(C)c(C)c2c(c1CCc1ccc(O)c(O)c1)CCC(C)(C)O2 | 5.93 |  | 1.6 | 5.00
COc1c(C)c(C)c2c(c1C)CCC(C)(C(=O)N1CCN(C(=O)/C=C/c3ccc(O)c(O)c3)CC1)O2 (stereo unspecified) | 5.68 |  | 6.12 | 4.30
O=c1c(O)c(-c2ccc(O)c(O)c2)oc2cc(O)cc(O)c12 [QUERCETIN] | 5.53 |  | 4.3 | 5.30
O=C(O)/C=C/c1ccc(O)c(O)c1 [CAFFEIC ACID] |  | Not Active | 1.2 | 
Cc1c(C)c2c(c(CCc3ccc(O)c(O)c3)c1O)CCC(C)(C)O2 | 6.03 |  | 3.74 | 5.30
COc1c(C)c(C)c2c(c1CNC(=O)/C=C/c1ccc(O)c(O)c1)CCC(C)(C)O2 | 5.67 |  | 3.8 | 6.00
COc1c(C)c(C)c2c(c1NC(=O)/C=C/c1ccc(O)c(O)c1)CCC(C)(C)O2 | < 5.00 |  | 6.53 | 4.70
Cc1c(C)c2c(c(C)c1O)CCC(C)(C(=O)NCCN1CCN(C(=O)/C=C/c3ccc(O)c(O)c3)CC1)O2 (stereo unspecified) | 5.20 |  | 6.24 | 4.70
COc1ccc(/C=C/c2c3c(c(C)c(C)c2OC)OC(C)(C)CC3)cc1OC | < 5.00 |  |  | 

Source: ChEMBL document CHEMBL1147741, “Chroman/catechol hybrids: synthesis and evaluation of their activity against oxidative stress induced cellular damage” (J Med Chem, 2006)
